Test results: ChEMBL document CHEMBL4393708, “Pyridinylimidazoles as dual glycogen synthase kinase 3β/p38α mitogen-activated protein kinase inhibitors” (Eur J Med Chem, 2019)

Key:
[1] = molecular target: Aurora kinase A (Homo sapiens) (UniProt O14965); assay: Inhibition of recombinant human Aurora A at 1 uM using Ulight-RRRSLLE substrate incubated for 15 mins in presence of ATP by LANCE assay relative to control
CYP1A2 = CYP1A2 (Homo sapiens, UniProt P05177); assay: Inhibition of human recombinant CYP1A2 expressed in baculovirus infected insect cells using 3-cyano-7-ethoxycoumarin as substrate at 10 uM in presence of NADPH by fluorimetric analysis relative to control; type: ADME; conditions: probe 3-cyano-7-ethoxycoumarin
Sequence of CYP1A2 (P05177 whole entry): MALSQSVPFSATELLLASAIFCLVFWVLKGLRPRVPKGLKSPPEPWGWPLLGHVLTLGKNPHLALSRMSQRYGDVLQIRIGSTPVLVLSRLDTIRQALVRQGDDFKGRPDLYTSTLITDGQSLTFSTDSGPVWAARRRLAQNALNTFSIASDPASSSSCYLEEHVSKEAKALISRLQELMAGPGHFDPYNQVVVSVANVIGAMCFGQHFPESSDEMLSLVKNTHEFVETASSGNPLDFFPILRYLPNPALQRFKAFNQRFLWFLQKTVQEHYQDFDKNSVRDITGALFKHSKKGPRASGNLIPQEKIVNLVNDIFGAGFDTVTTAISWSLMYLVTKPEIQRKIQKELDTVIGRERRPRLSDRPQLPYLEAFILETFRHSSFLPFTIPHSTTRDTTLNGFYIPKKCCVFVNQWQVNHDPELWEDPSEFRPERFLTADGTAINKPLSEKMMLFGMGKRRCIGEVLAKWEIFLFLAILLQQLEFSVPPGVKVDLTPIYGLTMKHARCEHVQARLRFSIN

[2] = molecular target: Insulin receptor (Homo sapiens) (UniProt P06213); assay: Inhibition of human recombinant IR at 1 uM using Ulight-Poly GAT[EAY(1:1:1)]n as substrate measured after 10 mins in presence of ATP by LANCE assay relative to control
Sequence of Insulin receptor (Homo sapiens) (P06213 28-758 limits assumed): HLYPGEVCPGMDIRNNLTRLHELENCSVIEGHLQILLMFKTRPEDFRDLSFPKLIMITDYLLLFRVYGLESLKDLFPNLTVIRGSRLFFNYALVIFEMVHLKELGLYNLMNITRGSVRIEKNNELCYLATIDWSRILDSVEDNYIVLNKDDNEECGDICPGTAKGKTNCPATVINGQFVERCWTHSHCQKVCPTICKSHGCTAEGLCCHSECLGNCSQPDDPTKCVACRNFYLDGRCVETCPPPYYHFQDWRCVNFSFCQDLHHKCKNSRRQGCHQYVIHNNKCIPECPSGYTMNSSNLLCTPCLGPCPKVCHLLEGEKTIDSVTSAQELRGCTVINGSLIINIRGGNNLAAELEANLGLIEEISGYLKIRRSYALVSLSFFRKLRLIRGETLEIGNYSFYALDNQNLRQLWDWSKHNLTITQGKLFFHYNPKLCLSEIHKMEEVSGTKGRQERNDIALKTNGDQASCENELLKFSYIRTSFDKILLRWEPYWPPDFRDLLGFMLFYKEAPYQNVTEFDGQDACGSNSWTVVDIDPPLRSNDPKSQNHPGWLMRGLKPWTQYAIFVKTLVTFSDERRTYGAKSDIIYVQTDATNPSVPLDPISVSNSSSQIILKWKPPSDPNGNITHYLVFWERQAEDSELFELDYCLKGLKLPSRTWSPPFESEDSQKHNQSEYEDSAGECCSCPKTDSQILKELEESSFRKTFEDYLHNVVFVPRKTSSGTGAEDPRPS
Sequence of Insulin receptor (Homo sapiens) (P06213 763-1382 limits assumed): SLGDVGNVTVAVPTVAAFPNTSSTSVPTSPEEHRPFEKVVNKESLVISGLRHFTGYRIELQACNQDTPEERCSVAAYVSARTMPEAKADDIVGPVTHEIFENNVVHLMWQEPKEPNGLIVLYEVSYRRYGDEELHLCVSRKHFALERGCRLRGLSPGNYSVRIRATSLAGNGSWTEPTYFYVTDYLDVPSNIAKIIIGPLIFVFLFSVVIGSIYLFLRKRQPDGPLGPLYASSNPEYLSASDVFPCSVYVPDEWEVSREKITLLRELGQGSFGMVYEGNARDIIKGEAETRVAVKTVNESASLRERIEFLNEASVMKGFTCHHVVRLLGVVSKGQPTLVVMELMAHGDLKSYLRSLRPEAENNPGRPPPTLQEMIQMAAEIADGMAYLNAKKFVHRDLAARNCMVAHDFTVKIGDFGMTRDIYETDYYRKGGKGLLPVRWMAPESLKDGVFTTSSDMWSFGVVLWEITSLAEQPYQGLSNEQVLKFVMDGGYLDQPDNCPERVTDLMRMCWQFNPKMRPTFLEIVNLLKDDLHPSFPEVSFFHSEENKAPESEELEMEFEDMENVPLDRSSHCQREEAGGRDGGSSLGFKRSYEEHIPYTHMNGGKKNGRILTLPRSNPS
Summary of the method: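 Kinase panel run by an outside provider (Eurofins Cerep) in a LANCE assay, single test concentration of 1 µM, results as percent inhibition.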

Sequence of Aurora kinase A (Homo sapiens) (O14965 whole entry): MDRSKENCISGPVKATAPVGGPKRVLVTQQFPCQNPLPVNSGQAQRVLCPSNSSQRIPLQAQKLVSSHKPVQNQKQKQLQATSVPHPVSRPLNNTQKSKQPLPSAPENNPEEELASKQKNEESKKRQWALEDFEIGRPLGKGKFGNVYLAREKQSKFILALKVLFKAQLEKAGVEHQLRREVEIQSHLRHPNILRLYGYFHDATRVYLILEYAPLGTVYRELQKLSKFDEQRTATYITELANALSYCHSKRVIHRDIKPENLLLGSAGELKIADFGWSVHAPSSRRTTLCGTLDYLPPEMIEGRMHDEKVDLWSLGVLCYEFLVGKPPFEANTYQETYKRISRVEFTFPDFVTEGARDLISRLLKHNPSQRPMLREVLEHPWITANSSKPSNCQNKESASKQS

For `CCc1nc(-c2ccc(F)cc2)c(-c2ccnc(NC(=O)C3CC3)c2)[nH]1`, the inhibition [1] was 2.76%, the inhibition at 10 µM (CYP1A2) was 83.6% and the inhibition [2] was 4.24%.
